Experimental data: ChEMBL document CHEMBL2331469, “Discovery and Preliminary SAR of Arylpiperazines as Novel, Brainpenetrant Antiprion Compounds” (ACS Med Chem Lett, 2013)

Columns and labels:
N2a-cl3 = assay: Antiprion activity against sheep RML prion protein-infected in mouse ScN2a-cl3 cells assessed as reduction of PrPSc level after 5 days by ELISA relative to control; type: cell-based; set-up: concentration or dose not given beside the values; conditions: Ovis aries, dose or concentration not given here
[1] = Antiprion activity against sheep RML prion protein-infected in mouse ScN2a-cl3 cells assessed as reduction of PrPSc level after 5 days by ELISA; type: cell-based; conditions: Ovis aries, N2a-cl3, 120 h
Procedure, shortened: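 RML prion-infected murine neuroblastoma ScN2a-cl3 cells. PrPSc levels were measured by ELISA, and EC50 was derived from 3 tests. Cell viability was run alongside each EC50 measurement in the same cells using calcein-AM fluorescence, to exclude cytotoxicity.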

[2] = Cytotoxicity against mouse ScN2a-cl3 cells assessed as cell viability after 5 days by calcein cell viability assay; type: cell-based; conditions: n2a-cl3, 120 h, read-out: LC50 (the source's name)
Procedure, shortened: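 Viability of RML prion-infected ScN2a-cl3 cells was read with the fluorescent probe calcein-AM. It was run alongside each PrPSc ELISA EC50 measurement to rule out cytotoxicity, and LC50 was derived from 3 tests.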

Liver = assay: Metabolic stability in mouse liver microsomes assessed as half life by LC-MS analysis; type: ADME, Microsome
Liver microsomes = assay: Metabolic stability in human liver microsomes assessed as half life by LC-MS analysis; type: ADME, Microsome
Brain = assay: (§1) AUC (0 to 6 hrs) in wild type FVB mouse brain at 10 mg/kg, po by LC-MS analysis; type: ADME, organism-based; set-up: time < 6 hr, dose 10 mg/kg, route oral; conditions: in vivo, 6 h
[3] = Cmax in wild type FVB mouse brain at 10 mg/kg, po by LC-MS analysis; type: ADME, organism-based; set-up: dose 10 mg/kg, route oral
[4] = AUC (0 to 6 hrs) in wild type FVB mouse plasma at 10 mg/kg, po by LC-MS analysis; type: ADME, organism-based; set-up: time < 6 hr, dose 10 mg/kg, route oral
[5] = (§2) Cmax in wild type FVB mouse plasma at 10 mg/kg, po by LC-MS analysis; type: ADME, organism-based; set-up: dose 10 mg/kg, route oral; conditions: FVB, plasma
Plasma = assay: as §2; type: ADME, organism-based; set-up: dose 10 mg/kg, route oral; conditions: in vivo
[6] = as §1; type: ADME, organism-based; set-up: time < 6 hr, dose 10 mg/kg, route oral; conditions: FVB, brain

Row | SMILES | inhibition (N2a-cl3) [%] | EC50 [1] [µM] | further results
1 | Fc1ccc(N2CCN(Cc3ccccc3)CC2)cc1 | 7 | – | –
2 | c1cncc(CN2CCN(c3ccc(-c4ncco4)cc3)CC2)c1 | – | > 10 | CC50 [2]: > 10 µM
3 | Fc1ccc(N2CCN(Cc3cccnc3)CC2)cc1 | 27 | > 32 | –
4 | Cc1ccc(CN2CCN(c3ccc(-c4nc5ccccc5o4)cc3)CC2)cn1 | – | > 10 | CC50 [2]: > 10 µM
5 | COc1ccccc1N1CCN(Cc2cccnc2)CC1 | – | > 32 | –
6 | CC(=O)c1ccc(N2CCN(Cc3cccs3)CC2)cc1 | 91 | 1.95 | –
7 | c1ccc(CN2CCN(c3ccccc3)CC2)cc1 | 5 | – | –
8 | c1csc(CN2CCN(c3ccc(-c4ncco4)cc3)CC2)c1 | – | > 10 | CC50 [2]: > 10 µM
9 | COc1ccc(N2CCN(Cc3ccc(Br)o3)CC2)cc1 | 6 | – | –
10 | COc1ccc(N2CCN(Cc3cccs3)CC2)cc1 | 16 | – | –
11 | Clc1ccc(N2CCN(Cc3ccc(Br)s3)CC2)cc1 | 12 | – | –
12 | c1csc(CN2CCN(c3ccc(-c4nc5ccccc5o4)cc3)CC2)c1 | – | 4.2 | CC50 [2]: > 10 µM
13 | Clc1ccc(N2CCN(Cc3cccnc3)CC2)cc1 | 0 | – | –
14 | CC(=O)c1ccc(N2CCN(Cc3sccc3C)CC2)cc1 | 78 | – | –
15 | COc1ccc(N2CCN(Cc3ccccc3)CC2)cc1 | 7 | – | –
16 | Fc1ccc(CN2CCN(c3ccc(-c4nc5ccccc5o4)cc3)CC2)cn1 | – | 0.4 | t1/2 (Liver): 7.3 min; t1/2 (Liver microsomes): 43.6 min; AUC (Brain): 1.3 µM·h; CC50 [2]: > 10 µM; Cmax [3]: 400 nM; AUC(0-t) at 6 h [4]: 1.2 µM·h
17 | COc1ccc(N2CCN(Cc3cccnc3)CC2)cc1 | 10 | > 32 | –
18 | CC(=O)c1ccc(N2CCN(Cc3cccnc3)CC2)cc1 | 73 | – | –

Row | SMILES | inhibition (N2a-cl3) [%] | EC50 [1] [µM] | further results
19 | COc1cccc(N2CCN(Cc3cccnc3)CC2)c1 | – | > 32 | –
20 | c1cncc(CN2CCN(c3ccc(-c4nc5ccccc5o4)cc3)CC2)c1 | – | 0.3 | t1/2 (Liver): 9.2 min; t1/2 (Liver microsomes): 50.2 min; AUC (Brain): 14.2 µM·h; Cmax [5]: 900 nM; CC50 [2]: > 10 µM; Cmax [3]: 3600 nM; AUC(0-t) at 6 h [4]: 4.2 µM·h
21 | CC(=O)c1ccc(N2CCN(Cc3ccc(C)o3)CC2)cc1 | 78 | 4.62 | –
22 | Fc1ccccc1N1CCN(Cc2cccnc2)CC1 | – | > 32 | –
23 | c1ccc(N2CCN(Cc3cccnc3)CC2)cc1 | 4 | – | –
24 | Clc1ccc(N2CCN(Cc3ccccc3)CC2)cc1 | 6 | – | –
25 | Cc1ccc(CN2CCN(c3ccc(-c4nc5ccccc5o4)cc3)CC2)o1 | – | 3.3 | CC50 [2]: > 10 µM
26 | Cc1ccc(CN2CCN(c3ccc(-c4ncco4)cc3)CC2)o1 | – | > 10 | CC50 [2]: > 10 µM
27 | Clc1cccc(N2CCN(Cc3cc(Br)cs3)CC2)c1 | 34 | – | –
28 | c1cncc(CN2CCN(c3ccc(-c4nc5ccccc5s4)cc3)CC2)c1 | – | 0.4 | t1/2 (Liver): 17.3 min; t1/2 (Liver microsomes): 34.3 min; AUC (Brain): 14.4 µM·h; Cmax (Plasma): 600 nM; CC50 [2]: > 10 µM; Cmax [3]: 3000 nM; AUC(0-t) at 6 h [4]: 2.7 µM·h
29 | Clc1cccc(N2CCN(Cc3ccco3)CC2)c1 | 6 | – | –
30 | COc1ccc(CN2CCN(c3ccc(-c4nc5ccccc5o4)cc3)CC2)cn1 | – | 1.1 | t1/2 (Liver): 25.2 min; t1/2 (Liver microsomes): > 60 min; AUC(0-t) at 6 h [6]: 3 µM·h; Cmax [5]: 700 nM; CC50 [2]: > 10 µM; Cmax [3]: 1600 nM; AUC(0-t) at 6 h [4]: 1.1 µM·h
31 | Clc1cccc(N2CCN(Cc3ccccc3)CC2)c1 | 7 | – | –
32 | CC(=O)c1ccc(N2CCN(Cc3ccco3)CC2)cc1 | 96 | – | –
33 | Clc1ccc(N2CCN(Cc3ccco3)CC2)cc1 | 13 | – | –
34 | CC(=O)c1ccc(N2CCN(Cc3ccccc3)CC2)cc1 | 94 | 0.71 | –
35 | Clc1cccc(N2CCN(Cc3cccnc3)CC2)c1 | 4 | > 32 | –
